IEC-6 cytotox: cytotoxicity in IEC-6 intestinal epithelial cells, primary screen, cytotoxicity control for KLF5 inhibitor project, cell-based, luminescence | inhibition, % at 5 µM | AID 1825, 2009 | 290,000 tested, 0.78% active | IEC-6 cytotoxicity, luminescence viability; in the data active = inhibition above about 22%;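 note: 0% = plate median of test compound wells and 100% = cytotoxic reference compound wells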
Ba/F3 V617F tox: reduced viability of JAK2V617F-dependent Ba/F3 cells, primary screen, JAK2V617F inhibitor project, cell-based, Ba/F3 EpoR-JAK2V617F, luminescence. ATP luminescence. inhibition, % at 5.6 µM. 220,000 tested, 1.1% active;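 active = inhibition above the campaign mean plus 3 SD over all tested compounds, cut at about 24% in these data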;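 note: cytokine-independent growth of Ba/F3 cells driven by EpoR plus mutant JAK2; 0% = DMSO-treated cells and 100% = JAK inhibitor I control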
BaF3 tox: parental Ba/F3 cell viability inhibition, counter-screen for JAK2V617F inhibitor project, murine pro-B, CellTiter-Glo luminescence; CellTiter-Glo ATP luminescence; inhibition, % at 5.6 µM; 220,000 tested, 1.1% active; AID 1486, 2009;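 active = inhibition above a per-campaign cutoff, the mean inhibition of all tested compounds plus 3 SD, cut at about 27% in these data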;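 note: 0% = DMSO wells and 100% = JAK Inhibitor I control wells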
KLF5 inhibitor: KLF5 expression inhibitors, primary screen, DLD-1 cells, luminescence; DLD-1 KLF5 promoter-luciferase reporter; inhibition, % at 5 µM; 290,000 tested, 0.23% active;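 active = inhibition above a per-plate limit of that plate's mean compound inhibition plus 3 SD, cut at about 60% in these data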;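 note: 0% = DMSO wells and 100% = LY294002 at 200 µM; higher means less KLF5 promoter-driven luciferase light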
b-catenin transl: modulators of beta-catenin nuclear translocation, primary screen, imaging, HeLa cells, immunofluorescence, high-content. 190,000 tested, 0.3% active. nuclear translocation activity, % at 5 µM. AID 1665, 2009;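 active = nuclear translocation activity above 50% at 5 µM, with a well cell count of 50 or more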;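 note: per-cell ratio of nuclear to cytoplasmic median beta-catenin stain intensity; plate controls were DMSO negative control for no effect and GSK-3 inhibitor IX positive control for full effect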
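Test system: human HeLa cell line; Doses: 5 µM primary, 0.02–20 µM confirmation; Incubation: 24 h compound exposure, 37°C; Detection: beta-catenin immunofluorescence imaging with DAPI; Read-out: beta-catenin nuclear/cytoplasmic ratio, % activation.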
MT stabilizer: microtubule stabilizers in HeLa cells, primary screen, imaging, high-content imaging | HeLa tubulin immunostaining HCS, 24 h; share of cells brighter than vehicle mean+2SD | % tubulin-high responders, % at 10 µM | 200,000 tested, 0.83% active;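 active = plate Z-score above 3 for both tubulin-high and condensed-nucleus cell shares, with cell loss under 80%, at 10 µM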;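 note: anti alpha tubulin signal scored within the nucleus-defined area of each cell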
The depositor's hits bear a star; x = no result given. Hits are enriched below; roughly 2.1% of the tested compounds scored in any of these assays.

SMILES	IEC-6 cytotox	Ba/F3 V617F tox	BaF3 tox	KLF5 inhibitor	b-catenin transl	MT stabilizer
COc1ccc(-n2ncc(Cl)c(Cl)c2=O)cc1	61*	9	-9	-10	0	3
COc1ccc(NC2CS(=O)(=O)CC2NCc2ccccc2)cc1 (centres undefined)	-1	0	5	-31	-1	3
O=C(/C=C/c1ccccc1)Nc1nc(-c2ccncc2)cs1	6	39*	43*	-64	-1	6
O=C1/C(=C/c2ccccc2)SC(=S)N1CC(=O)N1CCCCC1c1cccnc1 (centres undefined)	-8	x	x	-27	x	x
Clc1cccc(Nc2ncnc3ccc(Br)cc23)c1	30*	4	6	2	-2	2
Cc1ccc(NC(=O)c2ccc3c(c2)OCCO3)cc1C	9	x	x	29	x	x
NC(=O)c1ccccc1NC(=O)COc1ccc2c(c1)OCO2	4	x	x	-149	x	x
CC(C)CC1CCCCC1OC(=O)C[N+]1(C)CCCCC1 (centres undefined)	0	57*	63*	-1	-3	2
CCn1c2ccccc2c2cc(/C=N/NC(=O)c3ccc(O)cc3)ccc21	7	1	5	-1	52*	17*
CN(Cc1ccccc1)C(=O)C1CCCN(Cc2cccc(Cl)c2)C1 (centres undefined)	-7	2	9	3	-3	2
Cc1noc(C)c1S(=O)(=O)N1CCCC(C(=O)c2cccc(OC(C)C)c2)C1 (centres undefined)	-3	-1	-1	-17	1	2
COc1cc(/C=N/NC(=O)c2cc(C)oc2C)ccc1OCc1ccccc1	9	x	x	-11	x	x
Cc1ccc(-c2cc(C(=O)N3CCCc4ccccc43)c3ccccc3n2)cc1	-4	3	9	-12	-2	2
Cc1cccc(N2CCN(C(=O)c3ccoc3C)CC2)c1C	4	0	5	-12	0	4
O=C(NCCO)c1cccc(S(=O)(=O)N2CCCCC2)c1	-5	1	94*	-21	-4	4
Clc1ccc(-c2cn(-c3ccccc3)c3[n+]2CCS3)cc1	-2	54*	78*	-17	3	3
COc1ccc(C(=O)C(CN2CCOCC2)c2ccccc2)cc1 (centres undefined)	8	90*	42*	-3	x	4
COc1ccc(C2CC(=O)N3C(=C2C#N)SCC3(O)c2ccccc2)cc1 (centres undefined)	5	-5	-1	1	-6	3
Cc1cccc(/C=C/c2nc3ccccc3c(=O)[nH]2)c1	1	4	4	-151	2	26*
O=c1c(-c2n[nH]c(=S)n2-c2ccccc2)cccn1Cc1cccc(Cl)c1	3	7	11	-16	-2	3
CCOC(=O)C1=C(C)N=C(SC)N(C)C1c1ccccc1 (centres undefined)	-1	-2	7	-6	0	3
COc1ccc(Cn2c(-c3ccc(C)cc3)c[n+]3ccccc23)cc1	10	90*	71*	7	1	2
COc1ccc(C(C(=O)NC(C)(C)C)N(C(=O)Cn2nnc3ccccc32)c2cccc(C(C)=O)c2)cc1O (centres undefined)	4	-1	1	-10	1	x
CC(C)(C)OC(=O)N[C@@H](Cc1ccccc1)c1nnc(S(=O)(=O)Cc2ccccc2)o1	5	58*	8	-2	2	1
COCCN(C(=O)CCC(=O)Nc1ccccn1)C(C(=O)NCCC(C)C)c1ccc(F)cc1 (centres undefined)	-2	x	x	-1	x	x
SMILES	IEC-6 cytotox	Ba/F3 V617F tox	BaF3 tox	KLF5 inhibitor	b-catenin transl	MT stabilizer
Cc1ccc(-c2cc(C(F)F)n3ncc(C(=O)N4CCc5ccccc54)c3n2)cc1	5	3	1	-19	6	11*
CS(=O)(=O)N(CC(N)=O)c1cccc(Br)c1	-3	1	93*	-13	-4	5
CC(=O)C1=NN(c2ccccc2)C(c2cccs2)N1c1ccccc1 (centres undefined)	-3	22	43*	-41	x	2
CCCc1nnc(NC(=O)OCC)s1	10	4	3	-20	0	1
Cc1ccc(-c2c[n+](Cc3cccc(Cl)c3)c3n2CCC3)cc1	4	82*	75*	-1	0	x
CCCc1nc2oc3c(NCCCN(C)C)ncnc3c2c2c1CCCC2	-6	68*	69*	-31	0	x
CCN(CC)CCCNc1oc(/C=C/c2ccccc2)nc1C#N	3	-4	3	-29	-1	x
CN1/C(=C\C(=O)CSc2nnc(N)s2)C(C)(C)c2ccccc21	1	-2	4	2	x	5
CN(C)c1cc[n+](Cc2c(Cl)cccc2Cl)cc1	-5	98*	80*	6	2	4
Cn1cc(CNCCN2CCCCC2=O)c(-c2cccc(Cl)c2)n1	7	-5	8	-4	2	2
O=C(NC1CCN(C(=S)NCc2ccco2)CC1)NC12CC3CC(CC(C3)C1)C2	-7	0	5	-5	-3	2
CC(=O)Nc1ccc(S(=O)(=O)N2CCN(c3cccc(C)c3C)CC2)cc1	5	2	8	-18	5	14*
Cc1ccc(C)c(N(CC(=O)N/N=C/c2ccc(-c3ccc([N+](=O)[O-])cc3)o2)S(=O)(=O)c2ccccc2)c1	-3	-4	3	-43	2	2
Brc1ccc(-c2c[n+]3c(n2-c2ccccc2)SCC3)cc1	2	64*	59*	-19	0	x
COc1ccc(CC(=O)Nc2ccc(OC)nc2)cc1	-4	-3	5	-14	-2	5
COc1c(Cl)cnn(-c2ccccc2)c1=O	-2	-1	2	-24	1	3
CCn1nc(C)c(CNC(=O)c2cc(COc3ccc(F)cc3Cl)on2)c1C	9	67*	64*	-7	1	x
COc1cccc(Cn2c(-c3nonc3N)nc3ccccc32)c1	9	86*	79*	-38	x	50*
O=C1C(=O)N(c2nccs2)C(c2ccccc2F)/C1=C(\O)c1ccc2c(c1)OCCO2 (centres undefined)	1	x	x	38	x	x
CN(C)c1ccc(/C=N/OC(=O)Nc2ccccc2Cl)cc1	0	0	1	0	0	31*
O=C(c1cccc(Cl)c1)C1CCCN(Cc2ccc(N3CCNC3=O)cc2)C1 (centres undefined)	8	4	4	-19	2	9
CC1=C(C)/C(=N\OS(=O)(=O)c2ccccc2)C=CC1=O	-5	91*	91*	-36	-6	1

Screens deposited in PubChem by several laboratories.
